This note sets out measurements from ChEMBL document CHEMBL1142651, “Design and synthesis of conformationally constrained Grb2 SH2 domain binding peptides employing alpha-methylphenylalanyl based phosphotyrosyl mimetics” (J Med Chem, 2005).

As a reminder, the Kd is the concentration at which binding is half-saturated. A lower Kd goes with higher affinity. As a reminder, the koff is the first-order rate constant of dissociation. A high value points to fast dissociation.

“And” between values parts separate entries of the source, which are not always exact repeats. Equal entries are not always repeated.

Experiment [1] has as its target T1, Growth factor receptor-bound protein 2 (Homo sapiens, UniProt P62993). Kind of experiment: In vitro binding affinity for growth factor receptor bound protein 2 SH2 domain from human breast cancer cells. The format is cell-based, Cancer cell lines. Put shortly: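 SPR: Grb2 SH2 protein (b-Grb2) amine-coupled to CM5 dextran chip at 2500-5000 RU. Ligands 1.25-1500 nM in PBS pH 7.4 running buffer, injected at 25 °C in increasing order, in duplicate, 1 min association, 3 min dissociation, no regeneration. Double-referenced against a blank surface and buffer injections. KD from global fit (1:1 or heterogeneity model) of at least four independent data sets.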
Target sequence in this assay (P62993 whole entry, the tested form may be a part): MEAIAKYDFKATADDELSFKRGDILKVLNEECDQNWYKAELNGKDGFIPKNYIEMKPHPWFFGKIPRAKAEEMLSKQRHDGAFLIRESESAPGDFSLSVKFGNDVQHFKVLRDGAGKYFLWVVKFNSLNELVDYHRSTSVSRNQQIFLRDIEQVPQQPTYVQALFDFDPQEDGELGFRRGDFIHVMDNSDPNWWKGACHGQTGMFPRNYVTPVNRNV

For experiment [2], the target named is T1, Growth factor receptor-bound protein 2. Kind of experiment: In vitro relative association value for growth factor receptor bound protein 2 SH2 domain from human breast cancer cells. Format: cell-based. Particulars: Cancer cell lines.
Target sequence in this assay (P62993 whole entry, looked up, the tested form may be a part): as the sequence (P62993 whole entry, the tested form may be a part) above
Experiment [3] has the same target. Kind of experiment: In vitro dissociation rate constant for growth factor receptor bound protein 2 SH2 domain from human breast cancer cells. Particulars: cancer cell lines.
Target sequence in this assay (P62993 whole entry, the tested form may be a part): as above

Regarding `C[C@@]1(Cc2ccc(P(=O)(O)O)cc2)NC(=O)CC(c2ccc(CP(=O)(O)O)cc2)/C=C/C[C@@H](Cc2cccc3ccccc23)CNC(=O)[C@H](CC(N)=O)NC1=O` (stereo in doubt; 10), the dissociation constant (Kd) in experiment [1] was 2.28 nM and 4.3 nM.

Turning to `C[C@@]1(Cc2ccc(P(=O)(O)O)cc2)NC(=O)CC(c2ccc(CP(=O)(O)O)cc2)/C=C/C[C@@H](Cc2cccc3ccccc23)CNC(=O)[C@H](CC(N)=O)NC1=O` (stereo in doubt; 10B) [listing 1 of 2 here], the Ka in experiment [2] is 230000 1/M·1/S.

`C[C@@]1(Cc2ccc(P(=O)(O)O)cc2)NC(=O)CC(c2ccc(CP(=O)(O)O)cc2)/C=C/C[C@@H](Cc2cccc3ccccc23)CNC(=O)[C@H](CC(N)=O)NC1=O` (stereo in doubt; 10A) [listing 1 of 2 here]: in experiment [1], the Kd is 0.097 nM. In experiment [3], the koff is 0.00063 s⁻¹.

Regarding `C[C@@]1(Cc2ccc(P(=O)(O)O)cc2)NC(=O)CC(c2ccc(CP(=O)(O)O)cc2)/C=C/C[C@@H](Cc2cccc3ccccc23)CNC(=O)[C@H](CC(N)=O)NC1=O` (stereo in doubt; 10A) [listing 2 of 2 here], the Ka in experiment [2] is 6.5e+06 1/M·1/S.

`C[C@@]1(Cc2ccc(P(=O)(O)O)cc2)NC(=O)CC(c2ccc(CP(=O)(O)O)cc2)/C=C/C[C@@H](Cc2cccc3ccccc23)CNC(=O)[C@H](CC(N)=O)NC1=O` (stereo in doubt; 10B) [listing 2 of 2 here] had a Kd in experiment [1] of 72 nM. For the same compound, in experiment [3], the off-rate constant (koff) came out at 0.018 s⁻¹.
